Tested on: Fibroblast
Test: Multiplex assay against human fibroblast
Format: toxicity, cell-based
Outline: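 Imaging took place on a CQ1 microscope at 37°C and 5% CO2 once compound had been added to live cells stained at seeding with Hoechst33342, BioTracker Green Microtubule Cytoskeleton Dye, MitoTracker Red and Annexin V Alexa Fluor 680. CellPathfinder machine-learning gating classed cells as Hoechst high-intensity objects or normal cells, classed normal cells as having healthy, pyknosed or fragmented nuclei, and classed pyknosed cells as mitotic or apoptotic. Tubulin, mitochondrial-mass and membrane-permeability phenotypes are per cents of the healthy-nucleus cells.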

[1] = 12 h, 1 µM, compound concentration 1 uM, replicate 1
[2] = 12 h, 1 µM, compound concentration 1 uM, replicate 2
[3] = 12 h, 10 µM, compound concentration 10 uM, replicate 1
[4] = 12 h, 10 µM, compound concentration 10 uM, replicate 2
[5] = 24 h, 1 µM, compound concentration 1 uM, replicate 1
[6] = 24 h, 1 µM, compound concentration 1 uM, replicate 2
[7] = 24 h, 10 µM, compound concentration 10 uM, replicate 1
[8] = 24 h, 10 µM, compound concentration 10 uM, replicate 2

CNC(=O)c1ccc(Nc2nc(OC3CCCC3)c3c(-c4ccc5nc(C)oc5c4)c[nH]c3n2)c(OC)c1
Population Apoptotic (%) [1]: 69%
Population Fragmented Nuclei (%) [1]: 29%
Population Healthy Nuclei (%) [1]: 53%
Population Hoechst High Intensity Objects (%) [1]: 10%
Population Membrane Permeable-Phenotype (%) [1]: 46%
Population Mitochondria Different-Phenotype (%) [1]: 5%
Population Mitotic Cells (%) [1]: 30%
Population Normal (%) [1]: 89%
Population Pyknosed Nuclei (%) [1]: 17%
Population Tubulin-Different-Phenotype (%) [1]: 80%
Total Cell Count [1]: 237
Population Apoptotic (%) [2]: 33%
Population Fragmented Nuclei (%) [2]: 60%
Population Healthy Nuclei (%) [2]: 34%
Population Hoechst High Intensity Objects (%) [2]: 33%
Population Membrane Permeable-Phenotype (%) [2]: 45%
Population Mitochondria Different-Phenotype (%) [2]: 9%
Population Mitotic Cells (%) [2]: 66%
Population Normal (%) [2]: 66%
Population Pyknosed Nuclei (%) [2]: 4%
Population Tubulin-Different-Phenotype (%) [2]: 86%
Total Cell Count [2]: 96
Population Apoptotic (%) [3]: 77%
Population Fragmented Nuclei (%) [3]: 33%
Population Healthy Nuclei (%) [3]: 50%
Population Hoechst High Intensity Objects (%) [3]: 14%
Population Membrane Permeable-Phenotype (%) [3]: 14%
Population Mitotic Cells (%) [3]: 22%
Population Normal (%) [3]: 85%
Population Pyknosed Nuclei (%) [3]: 16%
Population Tubulin-Different-Phenotype (%) [3]: 26%
Total Cell Count [3]: 194
Population Apoptotic (%) [4]: 33%
Population Fragmented Nuclei (%) [4]: 60%
Population Healthy Nuclei (%) [4]: 27%
Population Hoechst High Intensity Objects (%) [4]: 40%
Population Membrane Permeable-Phenotype (%) [4]: 30%
Population Mitochondria Different-Phenotype (%) [4]: 7%
Population Mitotic Cells (%) [4]: 66%
Population Normal (%) [4]: 59%
Population Pyknosed Nuclei (%) [4]: 12%
Population Tubulin-Different-Phenotype (%) [4]: 23%
Population Apoptotic (%) [5]: 67%
Population Fragmented Nuclei (%) [5]: 36%
Population Healthy Nuclei (%) [5]: 41%
Population Hoechst High Intensity Objects (%) [5]: 10%
Population Membrane Permeable-Phenotype (%) [5]: 26%
Population Mitochondria Different-Phenotype (%) [5]: 11%
Population Mitotic Cells (%) [5]: 32%
Population Normal (%) [5]: 89%
Population Pyknosed Nuclei (%) [5]: 22%
Population Tubulin-Different-Phenotype (%) [5]: 79%
Total Cell Count [5]: 265
Population Apoptotic (%) [6]: 100%
Population Fragmented Nuclei (%) [6]: 62%
Population Healthy Nuclei (%) [6]: 35%
Population Hoechst High Intensity Objects (%) [6]: 35%
Population Membrane Permeable-Phenotype (%) [6]: 19%
Population Mitochondria Different-Phenotype (%) [6]: 19%
Population Mitotic Cells (%) [6]: 0%
Population Normal (%) [6]: 64%
Population Pyknosed Nuclei (%) [6]: 1%
Population Tubulin-Different-Phenotype (%) [6]: 90%
Total Cell Count [6]: 92
Population Fragmented Nuclei (%) [7]: 28%
Population Healthy Nuclei (%) [7]: 52%
Population Hoechst High Intensity Objects (%) [7]: 23%
Population Membrane Permeable-Phenotype (%) [7]: 5%
Population Mitochondria Different-Phenotype (%) [7]: 3%
Population Normal (%) [7]: 76%
Population Pyknosed Nuclei (%) [7]: 19%
Population Tubulin-Different-Phenotype (%) [7]: 19%
Total Cell Count [7]: 193
Population Apoptotic (%) [8]: 71%
Population Fragmented Nuclei (%) [8]: 60%
Population Healthy Nuclei (%) [8]: 25%
Population Hoechst High Intensity Objects (%) [8]: 40%
Population Membrane Permeable-Phenotype (%) [8]: 7%
Population Mitochondria Different-Phenotype (%) [8]: 7%
Population Mitotic Cells (%) [8]: 28%
Population Normal (%) [8]: 60%
Population Pyknosed Nuclei (%) [8]: 13%
Population Tubulin-Different-Phenotype (%) [8]: 23%
Total Cell Count [8]: 85

Cn1nc(C(F)(F)F)cc1-c1cnc(N2CCc3cc(S(=O)(=O)Nc4c(F)cc(Cl)cc4F)cc(N4CCCC4=O)c32)nc1 [TP-020]
Population Apoptotic (%) [1]: 69%
Population Fragmented Nuclei (%) [1]: 20%
Population Healthy Nuclei (%) [1]: 59%
Population Hoechst High Intensity Objects (%) [1]: 13%
Population Membrane Permeable-Phenotype (%) [1]: 35%
Population Mitochondria Different-Phenotype (%) [1]: 4%
Population Mitotic Cells (%) [1]: 30%
Population Normal (%) [1]: 86%
Population Pyknosed Nuclei (%) [1]: 20%
Population Tubulin-Different-Phenotype (%) [1]: 58%
Total Cell Count [1]: 241
Population Apoptotic (%) [2]: 42%
Population Fragmented Nuclei (%) [2]: 56%
Population Healthy Nuclei (%) [2]: 26%
Population Hoechst High Intensity Objects (%) [2]: 34%
Population Membrane Permeable-Phenotype (%) [2]: 45%
Population Mitochondria Different-Phenotype (%) [2]: 18%
Population Mitotic Cells (%) [2]: 57%
Population Normal (%) [2]: 65%
Population Pyknosed Nuclei (%) [2]: 17%
Population Tubulin-Different-Phenotype (%) [2]: 72%
Total Cell Count [2]: 63
Population Apoptotic (%) [3]: 65%
Population Fragmented Nuclei (%) [3]: 30%
Population Healthy Nuclei (%) [3]: 57%
Population Hoechst High Intensity Objects (%) [3]: 7%
Population Membrane Permeable-Phenotype (%) [3]: 13%
Population Mitochondria Different-Phenotype (%) [3]: 1%
Population Mitotic Cells (%) [3]: 35%
Population Normal (%) [3]: 92%
Population Pyknosed Nuclei (%) [3]: 11%
Population Tubulin-Different-Phenotype (%) [3]: 3%
Total Cell Count [3]: 192
Population Apoptotic (%) [4]: 33%
Population Fragmented Nuclei (%) [4]: 62%
Population Healthy Nuclei (%) [4]: 28%
Population Hoechst High Intensity Objects (%) [4]: 41%
Population Membrane Permeable-Phenotype (%) [4]: 10%
Population Mitochondria Different-Phenotype (%) [4]: 0%
Population Mitotic Cells (%) [4]: 66%
Population Normal (%) [4]: 58%
Population Pyknosed Nuclei (%) [4]: 8%
Population Tubulin-Different-Phenotype (%) [4]: 10%
Total Cell Count [4]: 60
Population Apoptotic (%) [5]: 51%
Population Fragmented Nuclei (%) [5]: 19%
Population Healthy Nuclei (%) [5]: 57%
Population Hoechst High Intensity Objects (%) [5]: 9%
Population Membrane Permeable-Phenotype (%) [5]: 25%
Population Mitochondria Different-Phenotype (%) [5]: 4%
Population Mitotic Cells (%) [5]: 48%
Population Normal (%) [5]: 90%
Population Pyknosed Nuclei (%) [5]: 23%
Population Tubulin-Different-Phenotype (%) [5]: 55%
Total Cell Count [5]: 246
Population Apoptotic (%) [6]: 57%
Population Fragmented Nuclei (%) [6]: 57%
Population Healthy Nuclei (%) [6]: 26%
Population Hoechst High Intensity Objects (%) [6]: 36%
Population Membrane Permeable-Phenotype (%) [6]: 18%
Population Mitochondria Different-Phenotype (%) [6]: 27%
Population Mitotic Cells (%) [6]: 42%
Population Normal (%) [6]: 63%
Population Pyknosed Nuclei (%) [6]: 16%
Population Tubulin-Different-Phenotype (%) [6]: 27%
Total Cell Count [6]: 66
Population Apoptotic (%) [7]: 42%
Population Fragmented Nuclei (%) [7]: 22%
Population Healthy Nuclei (%) [7]: 66%
Population Hoechst High Intensity Objects (%) [7]: 10%
Population Membrane Permeable-Phenotype (%) [7]: 7%
Population Mitochondria Different-Phenotype (%) [7]: 1%
Population Mitotic Cells (%) [7]: 57%
Population Normal (%) [7]: 89%
Population Tubulin-Different-Phenotype (%) [7]: 2%
Total Cell Count [7]: 188
Population Apoptotic (%) [8]: 50%
Population Fragmented Nuclei (%) [8]: 52%
Population Healthy Nuclei (%) [8]: 35%
Population Hoechst High Intensity Objects (%) [8]: 38%
Population Membrane Permeable-Phenotype (%) [8]: 8%
Population Mitochondria Different-Phenotype (%) [8]: 0%
Population Mitotic Cells (%) [8]: 50%
Population Normal (%) [8]: 61%
Population Pyknosed Nuclei (%) [8]: 11%
Population Tubulin-Different-Phenotype (%) [8]: 25%
Total Cell Count [8]: 55
